pIC50: −log10 of the molar value. Values after ≈ are worked out from the molar mass of the structure shown.
Experiments:
Blood = assay: Inhibition of TNF-alpha-stimulated IL8 production in human whole blood incubated for 1 hr before TNFalpha challenge measured after 16 to 18 hrs; format: functional, tissue-based
Outline: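 Human whole blood diluted to 50% and stimulated with TNFα, with IL-8 secretion as read-out. IC50 is the mean of at least three independent dose–response curves, or of two where flagged.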

[1] = target: Mitogen-activated protein kinase 14 (Homo sapiens, UniProt Q16539); assay: Inhibition of human recombinant p38alpha assessed as phosphorylation of ATF2 by scintillation proximity assay
Sequence of Mitogen-activated protein kinase 14 (Q16539 whole entry): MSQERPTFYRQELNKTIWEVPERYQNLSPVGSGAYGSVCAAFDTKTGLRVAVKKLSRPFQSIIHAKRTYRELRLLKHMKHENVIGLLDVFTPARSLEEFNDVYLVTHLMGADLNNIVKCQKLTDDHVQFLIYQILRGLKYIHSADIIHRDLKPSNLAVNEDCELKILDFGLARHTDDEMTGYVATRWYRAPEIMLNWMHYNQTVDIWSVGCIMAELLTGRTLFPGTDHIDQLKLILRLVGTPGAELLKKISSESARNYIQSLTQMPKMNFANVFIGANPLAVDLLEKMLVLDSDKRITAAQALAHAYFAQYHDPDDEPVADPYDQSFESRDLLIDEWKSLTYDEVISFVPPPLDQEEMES

THP-1 = assay: Inhibition of LPS-induced TNFalpha release in human THP1 cells after 3 hrs; format: functional, cell-based; details: THP-1, 3 h
Outline: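 THP1 cell line challenged with LPS, with TNFα secretion as read-out. IC50 is the mean of at least three independent dose–response curves, or of two where flagged.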

[2] = AUC (0 to infinity) in Sprague-Dawley rat at 2 mg/kg, po; format: ADME, organism-based; design: time infinity, dose 2 mg/kg, route oral; details: plasma
Outline: (§1)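 Male Sprague–Dawley rats given 2.0 mg/kg iv (in DMSO) or 2.0 mg/kg po. Values are the mean of three rats. Reported parameters are CL, Vdss, t1/2, AUC(0-inf) and oral F.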

[3] = Clearance in Sprague-Dawley rat at 2 mg/kg, iv; format: ADME, organism-based; design: dose 2 mg/kg, route intravenous; details: in vivo; outline: as §1
[4] = Half life in Sprague-Dawley rat at 2 mg/kg, iv; format: ADME, organism-based; design: dose 2 mg/kg, route intravenous; details: in vivo; outline: as §1
[5] = Oral bioavailability in Sprague-Dawley rat at 2 mg/kg; format: ADME, organism-based; details: in vivo; outline: as §1
[6] = Volume of distribution at steady state in Sprague-Dawley rat at 2 mg/kg, iv; format: ADME, organism-based; design: dose 2 mg/kg, route intravenous; details: in vivo, read-out: Vdss; outline: as §1
[7] = Solubility in simulated intestinal fluid; format: physicochemical
[8] = Solubility in phosphate buffered saline; format: physicochemical
[9] = Solubility in 0.01N HCl; format: physicochemical
Cytochrome P450 2D6 = Cytochrome P450 2D6 (Homo sapiens, UniProt P10635); assay: Inhibition of CYP2D6; format: ADME
Sequence of Cytochrome P450 2D6 (P10635 whole entry): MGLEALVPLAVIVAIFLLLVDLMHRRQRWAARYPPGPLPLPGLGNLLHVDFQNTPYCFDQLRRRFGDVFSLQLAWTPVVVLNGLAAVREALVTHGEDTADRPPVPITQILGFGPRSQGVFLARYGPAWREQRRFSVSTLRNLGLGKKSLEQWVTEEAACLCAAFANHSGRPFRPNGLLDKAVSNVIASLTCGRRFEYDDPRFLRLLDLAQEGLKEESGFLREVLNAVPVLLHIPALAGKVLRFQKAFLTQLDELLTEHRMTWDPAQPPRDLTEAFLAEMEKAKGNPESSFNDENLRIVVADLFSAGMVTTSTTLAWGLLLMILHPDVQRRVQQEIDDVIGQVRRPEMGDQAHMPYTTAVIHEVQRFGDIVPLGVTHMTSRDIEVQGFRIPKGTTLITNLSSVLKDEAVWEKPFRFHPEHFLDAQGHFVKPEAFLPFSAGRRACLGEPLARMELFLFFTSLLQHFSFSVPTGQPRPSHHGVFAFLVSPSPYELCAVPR

Rattus norvegicus [10] = assay: Inhibition of LPS-induced TNFalpha production in po dosed Lewis rat administered 60 mins prior to LPS challenge measured after 90 mins by ELISA
Rattus norvegicus [11] = assay: Inhibition of LPS-induced TNFalpha production in Lewis rat at 0.01 mg/kg, po administered 60 mins prior to LPS challenge measured after 90 mins by ELISA
[12] = Ratio of drug level in brain to plasma in Lewis rat; format: ADME; details: read-out: BPR
Rattus norvegicus [13] = organism: Rattus norvegicus; assay: Plasma concentration in Lewis rat at ED50; format: ADME, organism-based; details: in vivo
Cytochrome P450 2C9 = Cytochrome P450 2C9 (Homo sapiens, UniProt P11712); assay: Inhibition of CYP2C9; format: ADME
Sequence of Cytochrome P450 2C9 (P11712 whole entry): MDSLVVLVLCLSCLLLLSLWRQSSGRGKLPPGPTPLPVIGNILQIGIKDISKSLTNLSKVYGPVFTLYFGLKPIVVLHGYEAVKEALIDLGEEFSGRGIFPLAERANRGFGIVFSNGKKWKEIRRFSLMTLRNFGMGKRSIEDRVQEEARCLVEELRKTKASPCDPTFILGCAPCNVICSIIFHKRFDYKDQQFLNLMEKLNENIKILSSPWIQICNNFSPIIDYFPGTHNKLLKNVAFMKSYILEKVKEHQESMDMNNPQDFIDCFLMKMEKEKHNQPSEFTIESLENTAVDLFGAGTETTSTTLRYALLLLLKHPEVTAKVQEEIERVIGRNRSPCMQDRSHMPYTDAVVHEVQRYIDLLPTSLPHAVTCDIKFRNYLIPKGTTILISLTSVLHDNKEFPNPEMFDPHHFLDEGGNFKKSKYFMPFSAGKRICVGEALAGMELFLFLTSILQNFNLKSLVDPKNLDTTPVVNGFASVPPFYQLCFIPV

Cytochrome P450 2C19 = Cytochrome P450 2C19 (Homo sapiens, UniProt P33261); assay: Inhibition of CYP2C19; format: ADME
Sequence of Cytochrome P450 2C19 (P33261 whole entry): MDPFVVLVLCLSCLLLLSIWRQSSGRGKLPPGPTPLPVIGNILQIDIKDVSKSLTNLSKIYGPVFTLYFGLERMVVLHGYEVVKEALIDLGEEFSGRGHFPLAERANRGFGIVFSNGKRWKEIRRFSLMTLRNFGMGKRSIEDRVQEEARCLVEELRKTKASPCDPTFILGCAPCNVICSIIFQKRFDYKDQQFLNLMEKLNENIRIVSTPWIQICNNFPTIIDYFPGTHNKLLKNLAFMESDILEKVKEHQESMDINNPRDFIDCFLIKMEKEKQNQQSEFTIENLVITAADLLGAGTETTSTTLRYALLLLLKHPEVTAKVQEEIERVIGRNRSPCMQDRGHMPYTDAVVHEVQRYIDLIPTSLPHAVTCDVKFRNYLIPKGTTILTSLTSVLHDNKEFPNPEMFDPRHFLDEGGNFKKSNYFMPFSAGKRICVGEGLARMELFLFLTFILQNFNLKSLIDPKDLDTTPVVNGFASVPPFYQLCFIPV

Rattus norvegicus [14] = assay: Inhibition of LPS-induced TNFalpha production in Lewis rat at 0.1 mg/kg, po administered 60 mins prior to LPS challenge measured after 90 mins by ELISA
Rattus norvegicus [15] = assay: Inhibition of LPS-induced TNFalpha production in Lewis rat at 0.3 mg/kg, po administered 60 mins prior to LPS challenge measured after 90 mins by ELISA
[16] = Protein binding in rat plasma by ultrafiltration method; details: read-out: PPB (converted)
[17] = target: RAF proto-oncogene serine/threonine-protein kinase (Homo sapiens) (UniProt P04049); assay: Inhibition of c-Raf at 1.5 uM; values are per cent of control
Sequence of RAF proto-oncogene serine/threonine-protein kinase (Homo sapiens) (P04049 whole entry): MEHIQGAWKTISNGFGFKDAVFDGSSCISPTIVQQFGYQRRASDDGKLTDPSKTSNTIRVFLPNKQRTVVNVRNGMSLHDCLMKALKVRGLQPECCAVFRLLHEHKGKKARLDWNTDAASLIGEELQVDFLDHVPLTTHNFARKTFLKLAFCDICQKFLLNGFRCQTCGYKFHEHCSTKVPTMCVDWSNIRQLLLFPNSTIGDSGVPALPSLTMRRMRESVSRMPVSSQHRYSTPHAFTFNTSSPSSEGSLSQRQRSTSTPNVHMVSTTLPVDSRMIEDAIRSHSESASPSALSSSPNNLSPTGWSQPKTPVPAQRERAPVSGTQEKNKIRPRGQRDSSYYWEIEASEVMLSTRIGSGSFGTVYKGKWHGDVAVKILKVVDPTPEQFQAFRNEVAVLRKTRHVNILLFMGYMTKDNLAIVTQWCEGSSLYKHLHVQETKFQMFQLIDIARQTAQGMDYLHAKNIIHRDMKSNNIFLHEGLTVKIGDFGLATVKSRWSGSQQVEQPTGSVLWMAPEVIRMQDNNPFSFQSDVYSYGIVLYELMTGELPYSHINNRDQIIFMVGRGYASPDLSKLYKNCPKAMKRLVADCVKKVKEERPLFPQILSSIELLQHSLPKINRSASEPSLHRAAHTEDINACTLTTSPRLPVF

Rattus norvegicus [18] = assay: Inhibition of LPS-induced TNFalpha production in Lewis rat at 0.03 mg/kg, po administered 60 mins prior to LPS challenge measured after 90 mins by ELISA

Row | SMILES | pIC50 (Blood) | pIC50 [1] | pIC50 (THP-1) | AUC(0-inf) [2] [ng·h/mL] | clearance [3] [mL/min/kg] | half-life [4] [h] | bioavailability [5] [%] | Vd [6] [L/kg] | other results
1 | Cn1c(=O)cc(Nc2cc(C(=O)NC3CC3)ccc2F)c2cnn(-c3c(F)cccc3F)c21 | 8.09 | 8.72 | 8.49 |  |  |  |  |  | 
2 | Cn1c(=O)cc(Nc2cc(C(=O)NC3CC3)ccc2Cl)c2cnn(-c3c(F)cccc3F)c21 | 8.82 | 8.96 | 9.21 | 139 | 21.7 | 3.4 | 9 | 1.9 | 
3 | Cc1ccc(C(=O)NC2CC2)cc1Oc1cc(=O)n(C)c2c1cnn2-c1c(F)cccc1F | 8.59 | 8.85 | 9.00 | 244 | 10.5 | 2.3 | 7 | 1.3 | 
4 | CCn1c(=O)cc(Nc2cc(C(=O)NC3CC3)ccc2C)c2cnn(-c3ccc(F)cc3)c21 | 8.72 | 8.40 | 8.96 |  |  |  |  |  | 
5 | Cc1ccc(C(=O)NC2CC2)cc1Nc1cc(=O)n(C)c2c1cnn2-c1c(F)cccc1F | 8.89 | 8.72 | 9.06 | 273 | 14.7 | 2.8 | 12 | 1.2 | 
6 | Cc1ccc(C(=O)O)cc1Nc1cc(=O)n(C)c2c1cnn2-c1ccc(F)cc1F | < 5.60 | < 6.00 | < 5.60 |  |  |  |  |  | 
7 | Cn1c(=O)cc(Nc2cc(C(=O)NC3CC3)ccc2Cl)c2cnn(-c3cc(F)ccc3F)c21 | 8.72 | 8.96 | 8.96 | 2160 | 8.67 | 2.1 | 56 | 1.2 | solubility [7]: 35.2 µg/mL (≈ 74.9 µM); solubility [8]: 24.9 µg/mL (≈ 53 µM); solubility [9]: 28.6 µg/mL (≈ 60.9 µM)
8 | Cc1ccc(C(N)=O)cc1Nc1cc(=O)n(C)c2c1cnn2-c1ccc(F)cc1F | 8.47 | 8.59 | 8.72 |  |  |  |  |  | 
9 | CCn1c(=O)cc(Nc2cc(C(=O)NC3CC3)ccc2Cl)c2cnn(-c3ccc(F)cc3)c21 | 9.03 | 8.92 | 9.00 | 2290 | 6.83 | 3.7 | 45 | 1.8 | 
10 | Cc1ccc(C(=O)NC2CC2)cc1Oc1cc(=O)n(C)c2c1cnn2-c1cc(F)ccc1F | 7.80 | 8.21 | 8.30 |  |  |  |  |  | 
11 | Cn1c(=O)cc(NC2CCOCC2)c2cnn(-c3cccc(F)c3)c21 | < 5.60 | < 6.00 | < 5.60 |  |  |  |  |  | 
12 | Cc1ccc(C(=O)NC2CC2)cc1Nc1cc(=O)n(C)c2c1cnn2-c1cc(F)ccc1F | 8.60 | 8.54 | 9.00 |  |  |  |  |  | 
13 | CCn1c(=O)cc(Oc2cc(C(=O)NC3CC3)ccc2C)c2cnn(-c3ccc(F)cc3)c21 | 7.89 | 8.40 | 8.74 | 1500 | 4.5 | 3.2 | 41 | 1.1 | 
14 | Cn1c(=O)cc(Nc2cc(C(=O)NC3CC3)ccc2Cl)c2cnn(-c3ccc(F)cc3F)c21 | 8.96 |  | 9.36 | 4610 | 6.17 | 3.8 | 81 | 1.2 | pIC50 (Cytochrome P450 2D6): 4.64; ED50 (Rattus norvegicus [10]): 0.05 mg/kg; inhibition in vivo at 0.01 mg/kg (Rattus norvegicus [11]): 21.6%; Kp [12]: 0.06; Cp (Rattus norvegicus [13]): 0.9 ng/mL; solubility [7]: 81.7 µg/mL (≈ 174 µM); solubility [8]: 60.6 µg/mL (≈ 129 µM); pIC50 (Cytochrome P450 2C9): 5.08; pIC50 (Cytochrome P450 2C19): 4.80; solubility [9]: 67.1 µg/mL (≈ 143 µM); inhibition in vivo at 0.1 mg/kg (Rattus norvegicus [14]): 83.9%; inhibition in vivo at 0.3 mg/kg (Rattus norvegicus [15]): 98.4%; fraction unbound [16]: 0.02; residual activity [17]: 75%; inhibition in vivo at 0.03 mg/kg (Rattus norvegicus [18]): 22.6%
15 | Cc1ccc(C(=O)NC2CC2)cc1Oc1cc(=O)n(C)c2c1cnn2-c1cccc(F)c1 | 7.54 | 8.07 | 7.92 |  |  |  |  |  | 
16 | Cn1c(=O)cc(Oc2cc(C(=O)NC3CC3)ccc2Cl)c2cnn(-c3cc(F)ccc3F)c21 | 7.10 | 8.48 | 7.85 |  |  |  |  |  | solubility [7]: 49 µg/mL (≈ 104 µM); solubility [8]: 14.7 µg/mL (≈ 31.2 µM); solubility [9]: 24.8 µg/mL (≈ 52.7 µM)
17 | Cn1c(=O)cc(Nc2ccc(F)cc2)c2cnn(-c3c(F)cccc3F)c21 | < 6.08 | < 6.00 | 6.26 |  |  |  |  |  | 
18 | Cc1ccc(C(=O)NC(C)(C)C)cc1Nc1cc(=O)n(C)c2c1cnn2-c1ccc(F)cc1F | 6.69 | 6.57 | 7.19 |  |  |  |  |  | 
19 | Cc1ccc(C(=O)NC2CC2)cc1Nc1cc(=O)n(C)c2c1cnn2-c1ccc(F)cc1F | 8.62 |  | 9.00 |  |  |  |  |  | 
20 | Cc1ccc(C(N)=O)cc1Nc1cc(=O)n(C)c2c1cnn2-c1cc(F)ccc1F | 8.15 | 8.43 | 8.12 |  |  |  |  |  | 
21 | Cc1ccc(C(=O)NC2CC2)cc1Nc1cc(=O)n(C)c2c1cnn2-c1cccc(F)c1 | 8.77 | 8.48 | 8.89 |  |  |  |  |  | 
22 | Cc1ccncc1Nc1cc(=O)n(C)c2c1cnn2-c1cc(F)ccc1F | 6.39 | 6.35 | 6.68 |  |  |  |  |  | 
23 | CCn1c(=O)cc(Nc2cc(C(=O)NC3CC3)ccc2Cl)c2cnn(-c3ccc(F)cc3F)c21 | 8.89 | 8.96 | 9.17 | 776 | 7 | 3.4 | 16 | 1.5 | 
24 | CONC(=O)c1ccc(C)c(Nc2cc(=O)n(C)c3c2cnn3-c2ccc(F)cc2F)c1 | 8.85 | 8.96 | 8.96 | 120 | 43.3 | 3.3 | 15 | 1.7 | 
25 | Cn1c(=O)cc(Nc2cc(C(=O)NC3CC3)ccc2F)c2cnn(-c3ccc(F)cc3F)c21 | 7.72 | 7.89 | 8.17 |  |  |  |  |  | 
26 | Cn1c(=O)cc(Nc2ccc(F)cc2F)c2cnn(-c3ccc(F)cc3F)c21 | < 5.60 | < 6.00 | 6.03 |  |  |  |  |  | 
27 | Cc1ccc(C(=O)NC2CC2)cc1Oc1cc(=O)n(C)c2c1cnn2-c1ccc(F)cc1F | 7.80 | 8.11 | 8.46 |  |  |  |  |  | solubility [7]: 12.2 µg/mL (≈ 27.1 µM); solubility [8]: 5.3 µg/mL (≈ 11.8 µM); solubility [9]: 5.7 µg/mL (≈ 12.7 µM)

Source: ChEMBL document CHEMBL1153060, “Part 1: Structure-Activity Relationship (SAR) investigations of fused pyrazoles as potent, selective and orally available inhibitors of p38alpha mitogen-activated protein kinase” (Bioorg Med Chem Lett, 2009)
